Measurements from ChEMBL document CHEMBL1255376, “Comparative surveillance study of telavancin activity against recently collected gram-positive clinical isolates from across the United States” (2008).
Values after ≈ are worked out from the molar mass of the structure shown.

Legend:
Assay type in all cases: functional
Staphylococcus aureus [1] = test: Antibacterial activity against methicillin-resistant Staphylococcus aureus
Staphylococcus aureus [2] = test: Antibacterial activity against methicillin-susceptible Staphylococcus aureus clinical isolate by broth microdilution method
Method in brief: (§1)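 MICs by CLSI broth microdilution in frozen trays pre-loaded with serial dilutions of each agent. Quality-control strains run in parallel: E. faecalis ATCC 29212 and ATCC 51299, S. aureus ATCC 29213, S. pneumoniae ATCC 49619. Comparator susceptibility categories follow CLSI breakpoints. Methicillin resistance in staphylococci assigned from the oxacillin MIC.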

Staphylococcus aureus [3] = test: Antibacterial activity against methicillin-resistant Staphylococcus aureus clinical isolate by broth microdilution method; method in brief: as §1
Staphylococcus cohnii [4] = test: Antibacterial activity against methicillin-susceptible coagulase-negative Staphylococcus cohnii clinical isolate by broth microdilution method; method in brief: as §1
[5] = system: Staphylococcus epidermidis; test: Antibacterial activity against methicillin-susceptible coagulase-negative Staphylococcus epidermidis clinical isolate by broth microdilution method; method in brief: as §1
Staphylococcus hominis [6] = test: Antibacterial activity against methicillin-susceptible coagulase-negative Staphylococcus hominis clinical isolate by broth microdilution method; method in brief: as §1
Mammaliicoccus sciuri [7] = test: Antibacterial activity against methicillin-susceptible coagulase-negative Staphylococcus sciuri clinical isolate by broth microdilution method; method in brief: as §1
Staphylococcus xylosus [8] = test: Antibacterial activity against methicillin-susceptible coagulase-negative Staphylococcus xylosus clinical isolate by broth microdilution method; method in brief: as §1
Staphylococcus capitis [9] = test: Antibacterial activity against methicillin-resistant coagulase-negative Staphylococcus capitis clinical isolate by broth microdilution method; method in brief: as §1
Staphylococcus cohnii [10] = test: Antibacterial activity against methicillin-resistant coagulase-negative Staphylococcus cohnii clinical isolate by broth microdilution method; method in brief: as §1
[11] = system: Staphylococcus epidermidis; test: Antibacterial activity against methicillin-resistant coagulase-negative Staphylococcus epidermidis clinical isolate by broth microdilution method; method in brief: as §1
[12] = system: Staphylococcus haemolyticus; test: Antibacterial activity against methicillin-resistant coagulase-negative Staphylococcus haemolyticus clinical isolate by broth microdilution method; method in brief: as §1
Staphylococcus hominis [13] = test: Antibacterial activity against methicillin-resistant coagulase-negative Staphylococcus hominis clinical isolate by broth microdilution method; method in brief: as §1
[14] = system: Staphylococcus saprophyticus; test: Antibacterial activity against methicillin-resistant coagulase-negative Staphylococcus saprophyticus clinical isolate by broth microdilution method; method in brief: as §1
Mammaliicoccus sciuri [15] = test: Antibacterial activity against methicillin-resistant coagulase-negative Staphylococcus sciuri clinical isolate by broth microdilution method; method in brief: as §1
Staphylococcus simulans = test: Antibacterial activity against methicillin-resistant coagulase-negative Staphylococcus simulans clinical isolate by broth microdilution method; method in brief: as §1
Staphylococcus xylosus [16] = test: Antibacterial activity against methicillin-resistant coagulase-negative Staphylococcus xylosus clinical isolate by broth microdilution method; method in brief: as §1
Staphylococcus = test: Antibacterial activity against methicillin-resistant coagulase-negative unspeciated Staphylococcus clinical isolate by broth microdilution method; method in brief: as §1
Enterococcus faecalis [17] = test: Antibacterial activity against vancomycin-susceptible Enterococcus faecalis clinical isolate by broth microdilution method; method in brief: as §1
Enterococcus faecalis [18] = test: Antibacterial activity against vancomycin- and teichoplanin-nonsusceptible Enterococcus faecalis clinical isolate by broth microdilution method; method in brief: as §1
Enterococcus faecium [19] = test: Antibacterial activity against vancomycin- and teichoplanin-nonsusceptible Enterococcus faecium clinical isolate by broth microdilution method; method in brief: as §1
Enterococcus faecium [20] = test: Antibacterial activity against vancomycin-resistant and teichoplanin-susceptible Enterococcus faecium clinical isolate by broth microdilution method; method in brief: as §1
Streptococcus pyogenes = test: Antibacterial activity against Streptococcus pyogenes clinical isolate by broth microdilution method
Method in brief: (§2)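 MIC by CLSI broth microdilution in frozen microtiter trays holding serial dilutions of each agent, prepared from standard laboratory powders. E. faecalis ATCC 29212 and ATCC 51299, S. aureus ATCC 29213 and S. pneumoniae ATCC 49619 run in parallel as quality-control strains. Comparator susceptibility interpreted with CLSI breakpoints.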

Streptococcus agalactiae = test: Antibacterial activity against Streptococcus agalactiae clinical isolate by broth microdilution method; method in brief: as §2
[21] = Antibacterial activity against Streptococcus sp. Group C clinical isolate by broth microdilution method; method in brief: as §2
Streptococcus sp. [22] = test: Antibacterial activity against Streptococcus sp. Group F clinical isolate by broth microdilution method
Method in brief: (§3)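 MIC by CLSI broth microdilution in frozen microtiter trays holding serial dilutions of each agent, prepared from standard laboratory powders. Comparator susceptibility interpreted with CLSI breakpoints.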

[23] = Antibacterial activity against Streptococcus sp. Group G clinical isolate by broth microdilution method; method in brief: as §2
Streptococcus equinus = test: Antibacterial activity against Streptococcus bovis clinical isolate by broth microdilution method; method in brief: as §2
[24] = system: Streptococcus constellatus; test: Antibacterial activity against Streptococcus constellatus clinical isolate by broth microdilution method; method in brief: as §2
[25] = system: Streptococcus intermedius; test: Antibacterial activity against Streptococcus intermedius clinical isolate by broth microdilution method; method in brief: as §2
Streptococcus mitis = test: Antibacterial activity against Streptococcus mitis clinical isolate by broth microdilution method; method in brief: as §2
Streptococcus oralis = test: Antibacterial activity against Streptococcus oralis clinical isolate by broth microdilution method; method in brief: as §2
Streptococcus sp. [26] = test: Antibacterial activity against Streptococcus sp. clinical isolate by broth microdilution method; method in brief: as §3
Streptococcus pneumoniae [27] = test: Antibacterial activity against penicillin susceptible Streptococcus pneumoniae clinical isolate by broth microdilution method; method in brief: as §1
Streptococcus pneumoniae [28] = test: Antibacterial activity against penicillin intermediate Streptococcus pneumoniae clinical isolate by broth microdilution method; method in brief: as §1
Staphylococcus capitis [29] = test: Antibacterial activity against daptomycin-nonsusceptible Staphylococcus capitis isolate 1285355 by broth microdilution method; method in brief: as §2
Staphylococcus aureus [30] = test: Antibacterial activity against vancomycin-, methicillin-resistant Staphylococcus aureus VRS1 by broth microdilution method
Method in brief: (§4)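 VISA and VRSA strains from the NARSA repository were tested separately from the surveillance isolates. MICs by CLSI broth microdilution in frozen trays with serial dilutions. Quality-control strains run in parallel. Susceptibility categories follow CLSI breakpoints, and methicillin resistance was assigned from the oxacillin MIC.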

Staphylococcus aureus [31] = test: Antibacterial activity against vancomycin-, methicillin-resistant Staphylococcus aureus VRS2 by broth microdilution method; method in brief: as §4

CCCCCCCCCCNCCN[C@@]1(C)C[C@H](O[C@H]2[C@H](Oc3c4cc5cc3Oc3ccc(cc3Cl)[C@@H](O)[C@@H](NC(=O)[C@@H](CC(C)C)NC)C(=O)N[C@@H](CC(N)=O)C(=O)N[C@H]5C(=O)N[C@H]3C(=O)N[C@H](C(=O)N[C@H](C(=O)O)c5cc(O)c(CNCP(=O)(O)O)c(O)c5-c5cc3ccc5O)[C@H](O)c3ccc(c(Cl)c3)O4)O[C@H](CO)[C@@H](O)[C@@H]2O)O[C@@H](C)[C@H]1O [TELAVANCIN]
MIC50 (Staphylococcus aureus [1]): 0.14 µM (≈ 0.246 µg/mL)
MIC50 (Staphylococcus aureus [2]): 0.25 µg/mL (≈ 0.142 µM)
MIC90 (Staphylococcus aureus [2]): 0.5 µg/mL (≈ 0.285 µM)
MIC50 (Staphylococcus aureus [3]): 0.25 µg/mL (≈ 0.142 µM)
MIC90 (Staphylococcus aureus [3]): 0.25 µg/mL (≈ 0.142 µM)
MIC50 (Staphylococcus cohnii [4]): 0.25 µg/mL (≈ 0.142 µM)
MIC90 (Staphylococcus cohnii [4]): 0.5 µg/mL (≈ 0.285 µM)
MIC50 [5]: 0.25 µg/mL (≈ 0.142 µM)
MIC90 [5]: 0.5 µg/mL (≈ 0.285 µM)
MIC50 (Staphylococcus hominis [6]): 0.25 µg/mL (≈ 0.142 µM)
MIC90 (Staphylococcus hominis [6]): 0.5 µg/mL (≈ 0.285 µM)
MIC50 (Mammaliicoccus sciuri [7]): 0.25 µg/mL (≈ 0.142 µM)
MIC90 (Mammaliicoccus sciuri [7]): 0.5 µg/mL (≈ 0.285 µM)
MIC50 (Staphylococcus xylosus [8]): 0.25 µg/mL (≈ 0.142 µM)
MIC90 (Staphylococcus xylosus [8]): 0.5 µg/mL (≈ 0.285 µM)
MIC50 (Staphylococcus capitis [9]): 0.25 µg/mL (≈ 0.142 µM)
MIC90 (Staphylococcus capitis [9]): 0.5 µg/mL (≈ 0.285 µM)
MIC50 (Staphylococcus cohnii [10]): 0.25 µg/mL (≈ 0.142 µM)
MIC90 (Staphylococcus cohnii [10]): 0.5 µg/mL (≈ 0.285 µM)
MIC50 [11]: 0.25 µg/mL (≈ 0.142 µM)
MIC90 [11]: 0.5 µg/mL (≈ 0.285 µM)
MIC50 [12]: 0.25 µg/mL (≈ 0.142 µM)
MIC90 [12]: 0.5 µg/mL (≈ 0.285 µM)
MIC50 (Staphylococcus hominis [13]): 0.25 µg/mL (≈ 0.142 µM)
MIC90 (Staphylococcus hominis [13]): 0.5 µg/mL (≈ 0.285 µM)
MIC50 [14]: 0.25 µg/mL (≈ 0.142 µM)
MIC90 [14]: 0.5 µg/mL (≈ 0.285 µM)
MIC50 (Mammaliicoccus sciuri [15]): 0.25 µg/mL (≈ 0.142 µM)
MIC90 (Mammaliicoccus sciuri [15]): 0.5 µg/mL (≈ 0.285 µM)
MIC50 (Staphylococcus simulans): 0.25 µg/mL (≈ 0.142 µM)
MIC90 (Staphylococcus simulans): 0.5 µg/mL (≈ 0.285 µM)
MIC50 (Staphylococcus xylosus [16]): 0.25 µg/mL (≈ 0.142 µM)
MIC90 (Staphylococcus xylosus [16]): 0.5 µg/mL (≈ 0.285 µM)
MIC50 (Staphylococcus): 0.25 µg/mL (≈ 0.142 µM)
MIC90 (Staphylococcus): 0.5 µg/mL (≈ 0.285 µM)
MIC50 (Enterococcus faecalis [17]): 0.5 µg/mL (≈ 0.285 µM)
MIC90 (Enterococcus faecalis [17]): 1 µg/mL (≈ 0.57 µM)
MIC50 (Enterococcus faecalis [18]): 8 µg/mL (≈ 4.56 µM)
MIC90 (Enterococcus faecalis [18]): 16 µg/mL (≈ 9.11 µM)
MIC50 (Enterococcus faecium [19]): 4 µg/mL (≈ 2.28 µM)
MIC90 (Enterococcus faecium [19]): 8 µg/mL (≈ 4.56 µM)
MIC50 (Enterococcus faecium [20]): 0.25 µg/mL (≈ 0.142 µM)
MIC90 (Enterococcus faecium [20]): 2 µg/mL (≈ 1.14 µM)
MIC50 (Streptococcus pyogenes): 0.03 µg/mL (≈ 0.0171 µM)
MIC90 (Streptococcus pyogenes): 0.06 µg/mL (≈ 0.0342 µM)
MIC50 (Streptococcus agalactiae): 0.06 µg/mL (≈ 0.0342 µM)
MIC90 (Streptococcus agalactiae): 0.06 µg/mL (≈ 0.0342 µM)
MIC [21]: 0.03 µg/mL (≈ 0.0171 µM)
MIC50 [21]: 0.03 µg/mL (≈ 0.0171 µM)
MIC90 [21]: 0.06 µg/mL (≈ 0.0342 µM)
MIC (Streptococcus sp. [22]): 0.03 µg/mL (≈ 0.0171 µM)
MIC50 (Streptococcus sp. [22]): 0.03 µg/mL (≈ 0.0171 µM)
MIC90 (Streptococcus sp. [22]): 0.06 µg/mL (≈ 0.0342 µM)
MIC [23]: 0.03 µg/mL (≈ 0.0171 µM)
MIC50 [23]: 0.03 µg/mL (≈ 0.0171 µM)
MIC90 [23]: 0.06 µg/mL (≈ 0.0342 µM)
MIC50 (Streptococcus equinus): 0.03 µg/mL (≈ 0.0171 µM)
MIC90 (Streptococcus equinus): 0.12 µg/mL (≈ 0.0684 µM)
MIC50 [24]: 0.03 µg/mL (≈ 0.0171 µM)
MIC90 [24]: 0.12 µg/mL (≈ 0.0684 µM)
MIC50 [25]: 0.03 µg/mL (≈ 0.0171 µM)
MIC90 [25]: 0.12 µg/mL (≈ 0.0684 µM)
MIC50 (Streptococcus mitis): 0.03 µg/mL (≈ 0.0171 µM)
MIC90 (Streptococcus mitis): 0.12 µg/mL (≈ 0.0684 µM)
MIC50 (Streptococcus oralis): 0.03 µg/mL (≈ 0.0171 µM)
MIC90 (Streptococcus oralis): 0.12 µg/mL (≈ 0.0684 µM)
MIC50 (Streptococcus sp. [26]): 0.03 µg/mL (≈ 0.0171 µM)
MIC90 (Streptococcus sp. [26]): 0.12 µg/mL (≈ 0.0684 µM)
MIC50 (Streptococcus pneumoniae [27]): 0.015 µg/mL (≈ 0.00854 µM)
MIC90 (Streptococcus pneumoniae [27]): 0.03 µg/mL (≈ 0.0171 µM)
MIC50 (Streptococcus pneumoniae [28]): 0.015 µg/mL (≈ 0.00854 µM)
MIC90 (Streptococcus pneumoniae [28]): 0.015 µg/mL (≈ 0.00854 µM)
MIC (Staphylococcus capitis [29]): 1 µg/mL (≈ 0.57 µM)
MIC (Staphylococcus aureus [30]): 4 µg/mL (≈ 2.28 µM)
MIC (Staphylococcus aureus [31]): 1 µg/mL (≈ 0.57 µM)
